The values below come from PubChem BioAssay AID493236 (Broad Institute, 2011).

Results filed as inconclusive are left out. A number with no mark means an inactive call. Calls of active or inactive are those of the source.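 Rule for the calls: active = luminescence cut by more than half of the full-inhibition control window in a dose series; inconclusive = no clear call, values can overlap the other calls; inactive = signal rising instead of falling, or the rest.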

This experiment relates to proteasome chymotrypsin-like activity (human). The experiment is described as follows: proteasome chymotrypsin-like activity inhibitors, dose response, counter-screen for HIF pathway activator project, cell-based, U2OS, luminescence, dry powder, set 4 (AID 493236). Particulars: U2OS cells, Proteasome-Glo chymotrypsin luminescence; series mostly up to 38 µM; activity change, negative = inhibition: at the top concentration. In outline: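 test system = U2OS cells | schedule = 24 h plating, 4 h compound, 2 h reagent | compound dosing = 8 concentrations, 3-fold steps | controls = MG132 1 µM positive control, DMSO neutral control | measured by = Proteasome-Glo luminescence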
With `O=C(Nc1ccc2ccccc2n1)c1cc(-c2ccccc2)on1`, the “activity change, negative = inhibition” value was -3.31%. On the same count and under the same terms, as for `Cc1ccc(CNc2nc(-c3ccccn3)nnc2-c2ccccc2)cc1C`, the figure is -3.29%. In the case of `Oc1ccc(CN2CCc3ccccc3C2)c2cccnc12`, the result was inactive.

For the molecule `Cc1ccccc1CNc1nc(-c2ccccn2)nnc1-c1ccccc1`, the “activity change, negative = inhibition” value was 2.35%. As for `c1ccc(-c2cccc(CNc3nc(-c4ccccn4)nnc3-c3ccccc3)c2)cc1`, the “activity change, negative = inhibition” value is 10.3%.

Consider `c1ccc(-c2nnc(-c3ccccn3)nc2N2CCC(c3ccccc3)C2)cc1` (stereo not given), for which the “activity change, negative = inhibition” value is 1.51%. Turning to `c1ccc(CCNc2nc(-c3ccccn3)nnc2-c2ccccc2)cc1`, the “activity change, negative = inhibition” value was -3.33%.

For `O=C(NCCCCO)c1cc(-c2ccccc2)on1`, the “activity change, negative = inhibition” value is -7.19%. Regarding `Cc1ccc(Nc2nc(-c3ccccn3)nnc2-c2ccccc2)cn1`, the “activity change, negative = inhibition” value was -0.351%. The same measure, in the same setting: next, `O=C(NCCCn1ccnc1)c1cc(-c2ccccc2)on1`: -8.48%. Still for that read-out and setting: as for `O=C(c1cc(-c2ccccc2)on1)N1CCC(N2CCOCC2)CC1`, the figure is 3.6%.

In the case of `c1ccc(-c2nnc(-c3ccccn3)nc2NCC2CCOCC2)cc1`, the “activity change, negative = inhibition” value is -4.29%. The same measure, in the same setting: next, `OCCCNc1nc(-c2ccccn2)nnc1-c1ccccc1`: -1.6%. As for `COc1ccc(CNc2nc(-c3ccccn3)nnc2-c2ccccc2)cc1`, the “activity change, negative = inhibition” value is -0.602%. The same measure, in the same setting: next, `COc1ccccc1N1CCN(Cc2ccc(O)c3ncccc23)CC1`: -1.65%; `O=C(NCCN1CCOCC1)c1cc(-c2ccccc2)on1`: -6.96%. Same read-out and setting: next, `Cc1cccc(CNc2nc(-c3ccccn3)nnc2-c2ccccc2)c1`: -2.56%. Same read-out and setting: next, `c1ccc(-c2nnc(-c3ccccn3)nc2NCC2CC2)cc1`: -1.38%; `Cc1cccc(CNC(=O)c2cc(-c3ccccc3)on2)c1`: 4.7%. Take `CC(C)(C)CCNc1nc(-c2ccccn2)nnc1-c1ccccc1`: the “activity change, negative = inhibition” value was -2.25%. Still for that read-out and setting: next, `C[C@H](Nc1nc(-c2ccccn2)nnc1-c1ccccc1)C1CCCCC1`: 2.06%; `c1ccc(-c2nnc(-c3ccccn3)nc2NCC2CCCCC2)cc1`: -0.951%. Still for that read-out and setting: as for `Cc1ccc(CNC(=O)c2cc(-c3ccccc3)on2)cc1`, the figure is 2.56%.

On to `Clc1cccc(CNc2nc(-c3ccccn3)nnc2-c2ccccc2)c1`, for which the “activity change, negative = inhibition” value was -1.26%. Still for that read-out and setting: next, `O=C(NCCCO)c1cc(-c2ccccc2)on1`: 0.054%; `CCCCNC(=O)c1cc(-c2ccccc2)on1`: 0.305%. Still for that read-out and setting: next, `O=C(NCCCN1CCOCC1)c1cc(-c2ccccc2)on1`: -1.67%; `COc1cccc(CNc2nc(-c3ccccn3)nnc2-c2ccccc2)c1`: 2.66%; `c1ccc(-c2ccc(CNc3nc(-c4ccccn4)nnc3-c3ccccc3)cc2)cc1`: -2.18%. Consider `O=C(Nc1ncc(-c2ccccc2)o1)c1cc(-c2ccccc2)on1`, for which the “activity change, negative = inhibition” value was 1.92%.

Regarding `c1ccc(-c2nnc(-c3ccccn3)nc2NCCc2ccccn2)cc1`, the “activity change, negative = inhibition” value is -5.96%. On the same count and under the same terms, as for `Cc1cccc(Nc2nc(-c3ccccn3)nnc2-c2ccccc2)n1`, the figure is 6.59%; as for `OCC1CCN(c2nc(-c3ccccn3)nnc2-c2ccccc2)CC1`, -0.354%. The same measure, in the same setting: as for `c1ccc(-c2nnc(-c3ccccn3)nc2Nc2cnc3ccccc3n2)cc1`, the figure is -6.01%. In the case of `c1ccc(-c2nnc(-c3ccccn3)nc2N2CCC(C3CCCCC3)C2)cc1` (stereo not given), the “activity change, negative = inhibition” value is -2.79%. Turning to `CN1CCN(C(=O)c2cc(-c3ccccc3)on2)CC1`, the “activity change, negative = inhibition” value is -0.104%.

Turning to `CC1CN(Cc2ccc(O)c3ncccc23)CC(C)O1` (stereo not given), the “activity change, negative = inhibition” value was -10%. Take `c1ccc(-c2nnc(-c3ccccn3)nc2NCCN2CCOCC2)cc1`: the “activity change, negative = inhibition” value is -6.63%. The same measure, in the same setting: as for `C[C@@H](Nc1nc(-c2ccccn2)nnc1-c1ccccc1)c1ccccc1`, the figure is -7.7%; as for `Oc1ccc(CN2CCC(Cc3ccccc3)CC2)c2cccnc12`, -2.75%.
